{
  "source": "the RNAGym collection of RNA variant scans (doi:10.1101/gad.245936.114)",
  "parents": {"B1": {"name": "tRNA (parent)", "chain": "CUCUCGGUAGCCAAGUUGGUUUAAGGCGCAAGACUUUAAUUUAUCACUACGAAAUCUUGAGAUCGGGCGUUCGACUCGCCCCCGGGAGAUUUUUUCCUCGAGCAA"}},
  "note": "Variants at the floor of the assay were thinned out.",
  "data": [
    {"variants_of": "B1", "assay": "nonsense suppression (GFP-seq) (ratio to wild type); higher = more function; SUP4oc tRNA, yeast GFP reporter sort-seq", "outline": "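Nonsense suppression (GFPSEQ) is the median GFP/RFP ratio of each sorting bin, weighted by the variant's estimated share of cells in that bin and expressed relative to the unmutated parent tRNA. Yeast strains carried genome-integrated variants of an ochre-suppressor tRNA from a library with ~3% random mutations, plus a galactose-driven GFP ochre reporter and RFP, and were grown in raffinose/galactose medium containing 80 mg/L adenine. Cells were sorted into GFP/RFP bins, each bin was Illumina-sequenced (phred ≥30), and variants were kept only with ≥100 reads and ≥30 cells.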", "values": [
      {"variant": "U76A C79A", "nonsense suppression": "≤ 0.026"},
      {"variant": "U76A C79G", "nonsense suppression": "≤ 0.026"},
      {"variant": "C72U G73C C79G", "nonsense suppression": "≤ 0.026"},
      {"variant": "G73A C79U", "nonsense suppression": 0.207},
      {"variant": "G78A G85U", "nonsense suppression": 0.0673},
      {"variant": "C75U G78C", "nonsense suppression": 1.14},
      {"variant": "C75U G78A", "nonsense suppression": 0.9},
      {"variant": "C75A G78A", "nonsense suppression": 0.698},
      {"variant": "C75A G78C", "nonsense suppression": 1},
      {"variant": "C75A C82A", "nonsense suppression": 0.217},
      {"variant": "A87G", "nonsense suppression": 1.16},
      {"variant": "G73A U76C", "nonsense suppression": 0.682},
      {"variant": "G73A U76A", "nonsense suppression": 0.0803},
      {"variant": "C80A G86A", "nonsense suppression": "≤ 0.026"},
      {"variant": "G78A C79G", "nonsense suppression": 0.0629},
      {"variant": "A74G C81G", "nonsense suppression": "≤ 0.026"},
      {"variant": "C77A C81U", "nonsense suppression": "≤ 0.026"},
      {"variant": "C79U G86C", "nonsense suppression": 0.0687},
      {"variant": "A74G G78C G86C", "nonsense suppression": "≤ 0.026"},
      {"variant": "C80U A87U", "nonsense suppression": 0.035},
      {"variant": "G84A A87G", "nonsense suppression": 0.157},
      {"variant": "C80U G88A", "nonsense suppression": 0.0263},
      {"variant": "U76C", "nonsense suppression": 1},
      {"variant": "U76A", "nonsense suppression": "≤ 0.026"},
      {"variant": "G73C U76A", "nonsense suppression": "≤ 0.026"},
      {"variant": "G85U G88A", "nonsense suppression": 0.0446},
      {"variant": "C75G G85U", "nonsense suppression": 1.12},
      {"variant": "C75G G85C", "nonsense suppression": 0.191},
      {"variant": "C72U C80A A87C", "nonsense suppression": 0.714},
      {"variant": "U76C A87G", "nonsense suppression": 0.932},
      {"variant": "C75A C79U", "nonsense suppression": 1.21},
      {"variant": "U76A C77A", "nonsense suppression": "≤ 0.026"},
      {"variant": "C81U", "nonsense suppression": 1.16},
      {"variant": "C82A A87U", "nonsense suppression": "≤ 0.026"},
      {"variant": "G84C G85C", "nonsense suppression": 0.0289},
      {"variant": "C72G G73A", "nonsense suppression": 0.0319},
      {"variant": "C72U G85U", "nonsense suppression": 0.0294},
      {"variant": "U76C C81U", "nonsense suppression": 0.0575},
      {"variant": "G86U A87U", "nonsense suppression": "≤ 0.026"},
      {"variant": "G78U G84A", "nonsense suppression": 0.0428},
      {"variant": "C79G C82G", "nonsense suppression": "≤ 0.026"},
      {"variant": "G73A A87U", "nonsense suppression": 0.0409},
      {"variant": "C79A G84C", "nonsense suppression": "≤ 0.026"},
      {"variant": "C82A C83U", "nonsense suppression": "≤ 0.026"},
      {"variant": "G78C A89U", "nonsense suppression": "≤ 0.026"},
      {"variant": "A74G G78C", "nonsense suppression": 0.0343},
      {"variant": "A74G G78U", "nonsense suppression": 0.0279},
      {"variant": "C75G G78C", "nonsense suppression": 0.361},
      {"variant": "A74G C75A G86C", "nonsense suppression": "≤ 0.026"},
      {"variant": "G84A G86U", "nonsense suppression": "≤ 0.026"},
      {"variant": "A74C C79U", "nonsense suppression": 0.037},
      {"variant": "G73A G85U", "nonsense suppression": 0.285},
      {"variant": "G73A G85A", "nonsense suppression": 1.03},
      {"variant": "C75G G78C C83A", "nonsense suppression": "≤ 0.026"},
      {"variant": "A74U G78A", "nonsense suppression": 0.0557},
      {"variant": "A74G C83G", "nonsense suppression": "≤ 0.026"},
      {"variant": "C81G A87G", "nonsense suppression": 0.0415},
      {"variant": "C75U G85U", "nonsense suppression": 1.12},
      {"variant": "C75U G85A", "nonsense suppression": 1.06},
      {"variant": "G78U G85C", "nonsense suppression": 0.0488},
      {"variant": "C75A C80G", "nonsense suppression": "≤ 0.026"},
      {"variant": "C75A C80U", "nonsense suppression": 1.01},
      {"variant": "G84A G88U", "nonsense suppression": "≤ 0.026"},
      {"variant": "G78A C83A", "nonsense suppression": "≤ 0.026"},
      {"variant": "G78A C83U", "nonsense suppression": 0.0266},
      {"variant": "C81A A89C", "nonsense suppression": "≤ 0.026"},
      {"variant": "A74G G84C", "nonsense suppression": "≤ 0.026"},
      {"variant": "G78U C82U", "nonsense suppression": 0.105},
      {"variant": "C81A A87U", "nonsense suppression": "≤ 0.026"},
      {"variant": "G78A C82A", "nonsense suppression": 0.0338},
      {"variant": "G78A C82G", "nonsense suppression": 0.0423},
      {"variant": "G78A G86A G88C", "nonsense suppression": "≤ 0.026"},
      {"variant": "C81A G85U", "nonsense suppression": "≤ 0.026"},
      {"variant": "U76G C79G G88A", "nonsense suppression": "≤ 0.026"},
      {"variant": "C75A A87G", "nonsense suppression": 0.839},
      {"variant": "G86C A87G", "nonsense suppression": 0.0881},
      {"variant": "G86U", "nonsense suppression": "≤ 0.026"},
      {"variant": "G86C", "nonsense suppression": "≤ 0.026"}
    ]}
  ]
}
